Columns and labels:
Assay type in all cases: functional
SK-MEL-2 = assay: Growth inhibition of human SK-MEL-2 cells at 10 uM after 48 hrs by SRB assay; conditions: SK-MEL-2, 48 h, read-out: GI
How it was run: (§1)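 NCI-60 primary one-dose screen run at the US NCI, with human tumour lines from nine cancer types. Compound added once at 10^-5 M, followed by 48 h incubation. End point was sulforhodamine B protein staining read spectrophotometrically. Result given as percent growth of treated cells against untreated controls, reported as % growth inhibition.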

ACHN [1] = assay: Cytotoxicity against human ACHN cells after 48 hrs by SRB assay
How it was run: (§2)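 NCI 60-cell-line panel of human tumour lines from nine cancer types. Continuous 48 h exposure at five 10-fold dilutions from 10^-4 to 10^-8 M, with 5-FU as positive control. SRB protein stain read spectrophotometrically at time zero, untreated control and each concentration. GI50, TGI and LC50 were derived from the [(Ti−Tz)/(C−Tz)]×100 growth relations, and out-of-range values are given as > or < the tested limits.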

[2] = Growth inhibition of human UACC62 cells at 10 uM after 48 hrs by SRB assay; conditions: UACC-62, 48 h, read-out: GI; how it was run: as §1
[3] = Growth inhibition of human LOXIMVI cells at 10 uM after 48 hrs by SRB assay; conditions: LOX IMVI, read-out: GI; how it was run: as §1
[4] = Cytotoxicity against human OVCAR4 cells after 48 hrs by SRB assay; conditions: OVCAR-4, 48 h; how it was run: as §2
NCI-H226 = assay: Growth inhibition of human NCI-H226 cells assessed as cell growth at 10^-6 M after 48 hrs by SRB assay; conditions: NCI-H226, 48 h, read-out: Activity
[5] = Growth inhibition of human MOLT4 cells at 10 uM after 48 hrs by SRB assay; conditions: MOLT-4, 48 h, read-out: GI; how it was run: as §1
[6] = Growth inhibition of human UACC257 cells at 10 uM after 48 hrs by SRB assay; conditions: UACC-257, 48 h, read-out: GI; how it was run: as §1
TK-10 = assay: Growth inhibition of human TK10 cells at 10 uM after 48 hrs by SRB assay; conditions: TK-10, 48 h, read-out: GI; how it was run: as §1
SF-268 = assay: Growth inhibition of human SF268 cells at 10 uM after 48 hrs by SRB assay; conditions: SF-268, 48 h, read-out: GI; how it was run: as §1
HL-60(TB) = assay: Growth inhibition of human HL-60(TB) cells at 10 uM after 48 hrs by SRB assay; conditions: HL-60, 48 h, read-out: GI
How it was run: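 NCI 60-cell-line primary screen: compound added at single concentration 10^-5 M, cultures incubated 48 h; end point by sulforhodamine B protein staining read spectrophotometrically; result given as growth percentage of treated versus untreated control cells, reported as % growth inhibition.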

HCT-116 = assay: Growth inhibition of human HCT116 cells at 10 uM after 48 hrs by SRB assay; conditions: HCT-116, 48 h, read-out: GI; how it was run: as §1
[7] = Growth inhibition of human HCC2998 cells at 10 uM after 48 hrs by SRB assay; conditions: HCC 2998, 48 h, read-out: GI; how it was run: as §1
[8] = Growth inhibition of human SF539 cells assessed as cell growth at 10^-5 M after 48 hrs by SRB assay; conditions: SF-539, 48 h, read-out: Activity
ACHN [9] = assay: Growth inhibition of human ACHN cells at 10 uM after 48 hrs by SRB assay; conditions: read-out: GI
How it was run: (§3)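 NCI primary one-dose screen. A single concentration of 10^-5 M was added to the cell culture, followed by 48 h incubation and an SRB protein-dye endpoint read spectrophotometrically. Results are growth percentage relative to untreated control cells, reported as % growth inhibition.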

SK-OV-3 = assay: Growth inhibition of human SKOV3 cells at 10 uM after 48 hrs by SRB assay; conditions: SK-OV-3, 48 h, read-out: GI; how it was run: as §1
CAKI-1 = assay: Growth inhibition of human CAKI-1 cells at 10 uM after 48 hrs by SRB assay; conditions: CAKI-1, 48 h, read-out: GI; how it was run: as §3
RPMI-8226 = assay: Growth inhibition of human RPMI8226 cells at 10 uM after 48 hrs by SRB assay; conditions: RPMI-8226, 48 h, read-out: GI; how it was run: as §1
[10] = Growth inhibition of human OVCAR4 cells at 10 uM after 48 hrs by SRB assay; conditions: OVCAR-4, 48 h, read-out: GI; how it was run: as §1
NCI-H460 [11] = assay: Growth inhibition of human NCI-H460 cells assessed as cell growth at 10^-7 M after 48 hrs by SRB assay; conditions: NCI-H460, 48 h, read-out: Activity
K562 [12] = assay: Growth inhibition of human K562 cells at 10 uM after 48 hrs by SRB assay; conditions: K562, 48 h, read-out: GI; how it was run: as §1
[13] = Growth inhibition of human RXF393 cells assessed as cell growth at 10^-7 M after 48 hrs by SRB assay; conditions: RXF 393, 48 h, read-out: Activity
COLO 205 = assay: Cytotoxicity against human COLO205 cells after 48 hrs by SRB assay; conditions: COLO 205, 48 h; how it was run: as §2
NCI-H460 [14] = assay: Growth inhibition of human NCI-H460 cells at 10 uM after 48 hrs by SRB assay; conditions: NCI-H460, 48 h, read-out: GI; how it was run: as §1
A549 = assay: Growth inhibition of human A549 cells at 10 uM after 48 hrs by SRB assay; conditions: A549, 48 h, read-out: GI; how it was run: as §3
HT-29 = assay: Growth inhibition of human HT-29 cells assessed as cell growth at 10^-8 M after 48 hrs by SRB assay; conditions: HT-29, 48 h, read-out: Activity
A498 = assay: Growth inhibition of human A498 cells at 10 uM after 48 hrs by SRB assay; conditions: A498, 48 h, read-out: GI; how it was run: as §3
K562 [15] = assay: Cytotoxicity against human K562 cells after 48 hrs by SRB assay; conditions: K562, 48 h; how it was run: as §2
[16] = read-out: LC50 (the source's name)
[17] = read-out: pLC50 (the source's name) (converted)

In the case of `Cc1ccc(-c2nc3ccc(Cl)cc3c(=O)n2/N=C/c2ccccc2)cc1`, the inhibition of growth at 10 µM (SK-MEL-2) is reported as less than 10%, the GI50 (ACHN [1]; read-out: GI50) is reported as 0.627 µM and the CC50 (ACHN [1]; [16]) is reported as greater than 100 µM. It also gave a TGI (ACHN [1]; read-out: TGI) greater than 100 µM, a GI50 (ACHN [1]; read-out: pGI50 (converted)) of 0.631 µM and a CC50 (ACHN [1]; [17]) greater than 100 µM. For the same compound, the TGI (ACHN [1]; read-out: pTGI) was greater than 100 µM, the inhibition of growth at 10 µM [2] was 23% and the inhibition of growth at 10 µM [3] was 11%. For the same compound, the GI50 ([4]; read-out: GI50) was 4.54 µM, the CC50 [4, 16] was greater than 100 µM and the TGI ([4]; read-out: TGI) was greater than 100 µM. For the same compound, the GI50 ([4]; read-out: pGI50 (converted)) was 4.57 µM, the CC50 [4, 17] was greater than 100 µM and the TGI ([4]; read-out: pTGI) was greater than 100 µM. It also gave a growth at 1 µM (NCI-H226) of 79%, an inhibition of growth at 10 µM [5] of 18% and an inhibition of growth at 10 µM [6] of less than 10%. For the same compound, the inhibition of growth at 10 µM (TK-10) was 26%, the inhibition of growth at 10 µM (SF-268) was 40% and the inhibition of growth at 10 µM (HL-60(TB)) was 26%. It also gave an inhibition of growth at 10 µM (HCT-116) of 47%, an inhibition of growth at 10 µM [7] of less than 10% and a growth at 10 µM [8] of 73%. For the same compound, the inhibition of growth at 10 µM (ACHN [9]) was 74%, the inhibition of growth at 10 µM (SK-OV-3) was 64% and the inhibition of growth at 10 µM (CAKI-1) was 40%. It also gave an inhibition of growth at 10 µM (RPMI-8226) of 20%, an inhibition of growth at 10 µM [10] of 86% and a growth at 0.1 µM (NCI-H460 [11]) of 99%. It also gave an inhibition of growth at 10 µM (K562 [12]) of less than 10%, a growth at 0.1 µM [13] of 101% and a GI50 (COLO 205; read-out: GI50) of 9 µM. The LC50 (concentration killing 50% of cells) (COLO 205; read-out: LC50) was greater than 100 µM, the TGI (COLO 205; read-out: TGI) was greater than 100 µM and the GI50 (COLO 205; read-out: pGI50 (converted)) was 8.91 µM. The LC50 (concentration killing 50% of cells) (COLO 205; read-out: pLC50 (converted)) was greater than 100 µM, the TGI (COLO 205; read-out: pTGI) was greater than 100 µM and the inhibition of growth at 10 µM (NCI-H460 [14]) was 23%. It also gave an inhibition of growth at 10 µM (A549) of 87%, a growth at 0.01 µM (HT-29) of 100% and an inhibition of growth at 10 µM (A498) of 16%. It also gave a GI50 (K562 [15]; read-out: GI50) greater than 100 µM, an LC50 (K562 [15]; read-out: LC50) greater than 100 µM and a TGI (K562 [15]; read-out: TGI) greater than 100 µM. It also gave a GI50 (K562 [15]; read-out: pGI50 (converted)) greater than 100 µM, an LC50 (K562 [15]; read-out: pLC50 (converted)) greater than 100 µM and a TGI (K562 [15]; read-out: pTGI) greater than 100 µM.
